Measured values as given in ChEMBL document CHEMBL1828568, “Novel imaging agents for β-amyloid plaque based on the N-benzoylindole core” (Bioorg Med Chem Lett, 2011).

Experiment: Displacement of [125I]TZDM from amyloid beta (1 to 40) aggregates after 2 hrs by gamma counting
Method in brief: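 Competition binding against [125I]TZDM as radiolabeled standard, using Aβ1–40 aggregates; run in triplicate, results as mean ± SD.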

Compound	Ki
O=C(/C=C/c1ccccc1)n1ccc2ccccc21	15.9 nM
O=C(/C=C/c1ccccc1)n1ccc2cc(Cl)ccc21	36.4 nM
